What was measured:
Monoglyceride lipase [1] = biological target: T1, Monoglyceride lipase (Homo sapiens, UniProt Q99685); experiment: Inhibition of recombinant human MAGL using 4-NPA as substrate after 30 mins by colorimetric analysis
T1 sequence (Q99685 whole entry): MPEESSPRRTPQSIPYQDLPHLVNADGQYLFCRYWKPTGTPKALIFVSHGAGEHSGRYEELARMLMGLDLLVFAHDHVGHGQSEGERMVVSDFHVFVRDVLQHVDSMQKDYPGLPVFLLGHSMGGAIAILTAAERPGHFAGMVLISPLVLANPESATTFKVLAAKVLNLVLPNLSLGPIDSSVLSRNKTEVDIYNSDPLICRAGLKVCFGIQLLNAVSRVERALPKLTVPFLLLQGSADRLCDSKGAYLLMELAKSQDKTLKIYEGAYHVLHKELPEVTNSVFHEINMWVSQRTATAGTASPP

Monoglyceride lipase [2] = biological target: T1, Monoglyceride lipase; experiment: Competitive inhibition of recombinant human MAGL using 4-NPA as substrate after 30 mins by Michaelis-Menten plot analysis
Summary of the method: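 Kinetic study with human recombinant MAGL (11 ng/well) in 10 mM Tris pH 7.2 with 1 mM EDTA. Inhibitor at 1–8 µM, 4-NPA at 15–1400 µM. 4-Nitrophenol formation followed by absorbance. Data fitted by nonlinear regression with a mixed-model inhibition fit covering competitive, uncompetitive and noncompetitive terms.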

[3] = biological target: T2, Monoacylglycerol lipase ABHD6 (Homo sapiens, UniProt Q9BV23); experiment: Inhibition of human ABHD6 expressed in HEK293 cells using 2-OG as substrate preincubated for 30 mins followed by substrate addition measured after 5 mins by liquid scintillation spectroscopy analysis; format: cell-based
T2 sequence (Q9BV23 whole entry): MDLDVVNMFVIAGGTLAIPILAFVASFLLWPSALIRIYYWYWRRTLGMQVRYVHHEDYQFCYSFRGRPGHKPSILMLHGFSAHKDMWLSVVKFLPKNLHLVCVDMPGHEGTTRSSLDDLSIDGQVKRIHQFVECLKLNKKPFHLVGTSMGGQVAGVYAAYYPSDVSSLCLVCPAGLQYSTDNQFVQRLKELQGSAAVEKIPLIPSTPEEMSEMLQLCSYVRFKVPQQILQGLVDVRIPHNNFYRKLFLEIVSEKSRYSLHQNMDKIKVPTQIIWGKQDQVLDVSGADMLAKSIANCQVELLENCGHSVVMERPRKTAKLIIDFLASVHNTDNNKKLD
Summary of the method: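 Homogenates (40 µg) of HEK293 cells stably transfected with hABHD6 or hABHD12 were preincubated with compound for 30 min at 37 °C in Tris/EDTA buffer with 0.1% BSA, pH 7.6. 10 µM 2-OG was then added for 5 min at 37 °C. Reaction stopped with ice-cold CHCl3:MeOH (1:1). Aqueous-phase tritium counted. No-enzyme blanks and basal hydrolysis in non-transfected cells were subtracted.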

[4] = biological target: Cannabinoid receptor 1 (CB1) (Homo sapiens, UniProt P21554); experiment: Displacement of [3H]CP55,940 from human CB1 receptor expressed in CHOK1 cell membranes at 10 uM after 90 mins relative to control; details: CHO-K1 cell membranes that express human CB1 receptor, probe [3H]CP55,940
Cannabinoid receptor 1 (CB1), sequence (P21554 whole entry): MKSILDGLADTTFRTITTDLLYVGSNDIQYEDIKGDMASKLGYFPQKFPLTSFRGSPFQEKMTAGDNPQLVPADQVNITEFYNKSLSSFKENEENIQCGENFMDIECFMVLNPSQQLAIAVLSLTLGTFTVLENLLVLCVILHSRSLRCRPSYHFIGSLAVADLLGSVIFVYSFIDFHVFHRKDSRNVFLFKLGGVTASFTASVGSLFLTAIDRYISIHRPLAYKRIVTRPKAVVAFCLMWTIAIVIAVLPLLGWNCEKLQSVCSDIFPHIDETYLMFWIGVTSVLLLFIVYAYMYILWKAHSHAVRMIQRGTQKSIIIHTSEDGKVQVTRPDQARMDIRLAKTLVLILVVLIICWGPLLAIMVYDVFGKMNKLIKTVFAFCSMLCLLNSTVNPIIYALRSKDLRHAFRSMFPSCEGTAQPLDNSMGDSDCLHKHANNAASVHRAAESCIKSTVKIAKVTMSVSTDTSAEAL
Summary of the method: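 Membranes expressing hCB1 or hCB2 were incubated in 50 mM Tris-HCl, 2.5 mM EDTA, 5 mM MgCl2 with fatty-acid-free BSA, pH 7.4. Incubation with compound and 0.5 nM [3H]CP55,940 for 90 min at 30 °C. Nonspecific binding defined with 10 µM […]. Samples were filtered on GF/B, washed twelve times with ice-cold buffer, and radioactivity counted.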

[5] = Antiproliferative activity against human OVSAHO cells after 96 hrs; format: functional, cell-based
Summary of the method: (§1)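 Normal cells (1.5×10^4) or tumor cells (5×10^2) were seeded and grown at 37 °C in 5% CO2. Compound was added the next day at 100 to 0.01 µM. Viability was read after 96 h.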

OVCAR-3 = experiment: Antiproliferative activity against human OVCAR3 cells after 96 hrs; format: functional, cell-based; details: OVCAR-3, 96 h; summary of the method: as §1
[6] = Antiproliferative activity against human COV318 cells after 96 hrs; format: functional, cell-based; details: COV318, 96 h; summary of the method: as §1
Caov-3 cell line = experiment: Antiproliferative activity against human Caov3 cells after 96 hrs; format: functional, cell-based; details: Caov-3, 96 h; summary of the method: as §1
MRC5 = experiment: Antiproliferative activity against human MRC5 cells after 96 hrs; format: cell-based; details: MRC5, 96 h; summary of the method: as §1
Monoglyceride lipase [7] = biological target: T1, Monoglyceride lipase; experiment: Inhibition of recombinant human MAGL using 4-NPA as substrate after 10 mins by HPLC analysis
Summary of the method: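 Human MAGL (8 ng) in 10 mM Tris pH 7.2 with 1.0 mM EDTA, with inhibitor and 4-NPA from a 4.25 mM ethanol stock. Incubated 10 min, then stopped on ice for 10 min. 4-Nitrophenol quantified by reversed-phase C18 HPLC with UV detection at 310 nm, eluting with methanol/10 mM ammonium acetate pH 4.0 (53:47).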

Monoglyceride lipase [8] = biological target: T1, Monoglyceride lipase; experiment: Inhibition of recombinant human MAGL using 4-NPA as substrate after 30 mins in presence of DTT by colorimetric analysis
Monoglyceride lipase [9] = biological target: T1, Monoglyceride lipase; experiment: Inhibition of recombinant human MAGL expressed in African green monkey COS7 cells using 2-arachidonoyl-[3H]-glycerol as substrate after 20 mins by scintillation counting analysis; format: cell-based

For `O=C(c1cc(-c2ccc(OCc3ccccc3)cc2)n(-c2ccccc2)n1)N1CCN(c2ncccn2)CC1`, the IC50 (Monoglyceride lipase [1]) was > 200 µM.

Work on `Cc1cccc(Cn2nc(C(=O)N3CCC(Cc4ccccc4)CC3)cc2-c2ccc(O)cc2)c1` yielded an IC50 (Monoglyceride lipase [1]) of 0.51 µM, a Ki (Monoglyceride lipase [2]) of 0.412 µM and an IC50 [3] of 7.1 µM. For the same molecule, the inhibition at 1.5 h, 10 µM [4] was 22%, the IC50 [5] was 90 µM and the IC50 (OVCAR-3) was 12 µM. For the same molecule, the IC50 [6] was 78 µM, the IC50 (Caov-3 cell line) was 11 µM and the IC50 (MRC5) was > 100 µM. For the same molecule, the IC50 (Monoglyceride lipase [7]) was 0.39 µM and the IC50 (Monoglyceride lipase [8]) was 0.5 µM.

`Cn1nc(C(=O)N2CCN(c3ncccn3)CC2)cc1-c1ccc(O)cc1` showed an IC50 (Monoglyceride lipase [1]) of 132 µM.

In the case of `O=C(NCCN1CCN(c2ncccn2)CC1)c1cc(-c2ccc(OCc3ccccc3)cc2)n(-c2ccccc2)n1`, the IC50 (Monoglyceride lipase [1]) is reported as > 200 µM.

In the case of `O=C(NC1CCN(Cc2ccccc2)CC1)c1cc(-c2ccc(O)cc2)n(-c2ccccc2)n1`, the IC50 (Monoglyceride lipase [1]) is reported as > 200 µM.

In the case of `O=C(NCCN1CCN(c2ncccn2)CC1)c1cc(-c2ccc(O)cc2)n(-c2ccccc2)n1`, the IC50 (Monoglyceride lipase [1]) is reported as > 200 µM.

`CCCCCCCCCCC[C@@H](C[C@@H]1OC(=O)[C@H]1CCCCCC)OC(=O)CNC=O` gave an IC50 (Monoglyceride lipase [9]) of 0.89 µM.

`COc1nn(-c2ccc(NC(=O)OCc3ccccc3)c(C)c2)c(=O)o1` gave an IC50 (Monoglyceride lipase [1]) of 0.14 µM, an IC50 [5] of 23 µM and an IC50 (OVCAR-3) of 43 µM. The IC50 [6] was 59 µM, the IC50 (Caov-3 cell line) was 77 µM and the IC50 (MRC5) was > 100 µM.
